Source: PubChem
Hits are enriched below; roughly 3.8% of the tested compounds scored in any of these assays.
OX1R antag-1 – OX1R (human) antagonism; O43613; OX1R-expressing cells, FRET antagonist read-out; inhibition, % at 6.6 µM; 330,000 tested, 1.8% active; in the data active means inhibition mostly above about 38%, no sharp cut-off; inactive means mostly below about 40%
Target sequence (O43613 whole entry, looked up): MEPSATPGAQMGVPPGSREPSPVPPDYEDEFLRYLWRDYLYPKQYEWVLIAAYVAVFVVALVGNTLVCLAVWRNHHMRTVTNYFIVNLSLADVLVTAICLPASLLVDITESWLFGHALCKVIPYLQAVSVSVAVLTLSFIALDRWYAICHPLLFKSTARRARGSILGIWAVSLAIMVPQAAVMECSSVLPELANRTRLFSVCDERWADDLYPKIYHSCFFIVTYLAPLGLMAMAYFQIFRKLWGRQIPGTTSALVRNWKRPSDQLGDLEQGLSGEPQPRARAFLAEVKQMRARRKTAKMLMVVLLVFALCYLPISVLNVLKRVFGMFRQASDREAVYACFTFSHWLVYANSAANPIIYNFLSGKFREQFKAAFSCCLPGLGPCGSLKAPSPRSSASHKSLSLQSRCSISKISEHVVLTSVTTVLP
MPTP inh – blocks calcium-induced mitochondrial swelling. isolated mouse mitochondria, Ca2+ swelling absorbance, 30 min. inhibition, % at 10 µM. 360,000 tested, 1.4% active. AID 602449;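 active means inhibition of 50% or more, scaled per plate between neutral and stimulator controls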
OX1R antag-2 – antagonists of human orexin 1 receptor. O43613. CHO/OX1R cells, Fluo-8 calcium fluorescence, orexin A. inhibition, % at 5 µM. 330,000 tested, 0.43% active. AID 434989;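 active means inhibition above its plate's threshold, mean inhibition of all tested compounds on the plate plus 3 SD, cut at about 37% in these data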
GPR7 antagonist – human neuropeptides B/W receptor 1 antagonism; P48145; GPR7-expressing cells, fluorescence antagonist assay; inhibition, % at 4.4 µM; 290,000 tested, 1.1% active; in the data active means inhibition above about 16%, passing the limit was not always enough;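 further: cells stimulated with the agonist NPW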
CHO parental Ca – counter-screen for OX1R antagonists: effect in parental CHO cells | inhibition, % at 5.6 µM | 330,000 tested, 0.63% active | parental CHO-K1, ATP-induced calcium, Fluo-8 fluorescence;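 active means inhibition above that plate's mean sample inhibition plus 3 SD, cut at about 26% in these data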
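Material – parental CHO cells · Reagent – ATP stimulus · Compound – single nominal dose of 5.6 µM per compound · Detection – Fluo-8 fluorescence · Read-out basis – percent inhibition of calcium signal · Controls – ATP-challenged DMSO wells low, unchallenged DMSO wells high · Repeats – no replicates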
GPR7 antag conf – confirmation of human GPR7 antagonists | shares compounds with GPR7 antagonist | GPR7-expressing cells, calcium fluorescence antagonist mode | inhibition, % at 4.4 µM | 2,400 tested, 52% active | AID 1952; in the data active means inhibition above about 24%;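 further: stimulated with the GPR7 agonist NPW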
MCHR1 antag – antagonizes human MCHR1, a GPR7 antagonist counter-screen | shares compounds with GPR7 antagonist | MCHR1-expressing cells, fluorescence antagonist assay | inhibition, % at 4.4 µM | 2,400 tested, 62% active | AID 2148; in the data active means inhibition above about 22%
Each line names hits and unclear results; the compound was inactive in the other large screens (follow-up assays come after a bar, where shown).

O=C(Nc1ccc(CN2CCOCC2)cc1)c1ccc(Cl)cc1	none
Cc1cc(C)c(NC(=O)CNC(=O)c2cc(C3CC3)nc3c2cnn3C(C)C)c(C)c1	none (no result: OX1R antag-1, OX1R antag-2, GPR7 antagonist, CHO parental Ca)
COCc1cc(C)nc(SCc2ccc([N+](=O)[O-])cc2)c1C#N	GPR7 antagonist 29 | GPR7 antag conf inactive | MCHR1 antag inactive
O=C(C1COc2ccccc2O1)N1CCc2ccccc2C1 (configuration not stated)	GPR7 antagonist 21 | GPR7 antag conf inactive | MCHR1 antag 35
Nc1cc2c(cc1[N+](=O)[O-])OCCOCCOCCO2	none
C/C(=N/NC(=O)CCc1ccccc1)c1ccc2c(c1)OCO2	GPR7 antagonist 26 (no result: OX1R antag-1, OX1R antag-2, CHO parental Ca) | GPR7 antag conf inactive | MCHR1 antag inactive
CC(C)Cn1c(N)c(C=O)c(=O)[nH]c1=O	none
COc1ccc(OCCSc2nnc(CCNC(=O)c3ccc(Cl)c(Cl)c3)n2C)cc1	none
Cn1nc(C(C)(C)C)cc1N1C(=O)CCC1(C)C(=O)NC1CCCC1 (configuration not stated)	none (no result: OX1R antag-1, OX1R antag-2, GPR7 antagonist, CHO parental Ca)
O=C(COC(=O)c1cc([N+](=O)[O-])ccc1N1CCOCC1)NCc1ccc(Cl)cc1Cl	GPR7 antagonist 24 | GPR7 antag conf 35 | MCHR1 antag 36
N#CCC(=N)N1CCN(c2ccccc2Cl)CC1	none
Cc1ccc(/C=C2\SC(=S)N(CCC(=O)N3CCCCC3)C2=O)cc1	none
Cc1cc(C(C)(C)C)cc(C)c1COC(=O)c1cccnc1	none
Cc1cc(C)nc(SCC(=O)N/N=C/c2cccnc2)n1	none (no result: OX1R antag-1, OX1R antag-2, CHO parental Ca)
CC(=C\c1ccccc1)/C=C1/SC(=S)N(CCCC(=O)O)C1=O	GPR7 antagonist 39 (no result: OX1R antag-1, OX1R antag-2, CHO parental Ca) | GPR7 antag conf inactive | MCHR1 antag inactive
Cc1ccc(NC(=O)/C(=C/c2cccc([N+](=O)[O-])c2)NC(=O)C2CCCCC2)cc1	none
O=C(CSc1cccc(C(F)(F)F)c1)Nc1nnc(C2CC2)s1	none (no result: GPR7 antagonist)
COc1ccc(NC(=O)CN(C)C(=O)c2cccc(S(=O)(=O)N3CCN(Cc4ccccc4)CC3)c2)cc1	GPR7 antagonist 35 | GPR7 antag conf 31 | MCHR1 antag 46
CC1CCN(c2c([N+](=O)[O-])c(=O)oc3ccccc23)CC1	none
COc1ccc(CC2(CO)CCN(C(C)Cc3ccc(Cl)cc3)CC2)cc1 (configuration not stated)	GPR7 antagonist 21 | GPR7 antag conf inactive | MCHR1 antag inactive
COc1ccc(Nc2nnc(-c3ccc(C(=O)NCCO)cc3)c3ccccc23)cc1	GPR7 antagonist 60 | GPR7 antag conf inactive | MCHR1 antag 36
O=C(NCc1ccc(F)cc1)C1CCCN(S(=O)(=O)c2cccc3nsnc23)C1 (configuration not stated)	none
CCC(CO)Oc1cc(NC(=O)c2cccc(Cl)c2)c2ncn(C(C)C)c2c1 (configuration not stated)	none (no result: GPR7 antagonist)
O=C(CSc1ccc2nnc(CCNC(=O)c3ccccc3)n2n1)NCc1ccco1	none
COc1ccccc1N(C(=O)CNC(=O)c1ccco1)C(C(=O)NC1CCCC1)c1ccco1 (configuration not stated)	GPR7 antagonist 24 | GPR7 antag conf inactive | MCHR1 antag inactive
CCSc1nc2sc3c(c2c(=O)n1-c1ccccc1)CCN(C(C)C)C3	none (no result: OX1R antag-1, OX1R antag-2, CHO parental Ca)
O=C(Nc1cccc(Cl)c1Cl)c1csc([C@H]2C[C@H](O)[C@@H](CO)O2)n1	none (no result: OX1R antag-1, OX1R antag-2, GPR7 antagonist, CHO parental Ca)
COc1ccc(NC(=O)CSc2nc3c(c(-c4cccs4)c2C#N)CN(C)CC3)cc1OC	none
COc1ccc(OC)c2nc3c(C(=O)NCCN(C)C)cccc3nc12	none (no result: OX1R antag-1, OX1R antag-2, GPR7 antagonist, CHO parental Ca)
Cc1cccc(C(=O)N(CCc2ccccc2)Cc2ccccc2)c1[N+](=O)[O-]	GPR7 antagonist 24 | GPR7 antag conf 24 | MCHR1 antag 67
CC(C)c1ccccc1NC(=O)Cn1c(-c2ccccc2Cl)nc2ccccc21	GPR7 antagonist 23 | GPR7 antag conf inactive | MCHR1 antag inactive
CCc1ccccc1NC(=O)COc1ccc(C(=S)N2CCCC2)cc1	OX1R antag-1 46, GPR7 antagonist 23 | GPR7 antag conf inactive | MCHR1 antag inactive
COC(=O)[C@@H](NC(=O)c1ccc2c(c1)S(=O)(=O)c1ccccc1C2=O)C(C)C	OX1R antag-1 73, GPR7 antagonist 22 | GPR7 antag conf inactive | MCHR1 antag inactive
Cc1cc(NC(=O)c2ccc(Br)c([N+](=O)[O-])c2)no1	GPR7 antagonist 22 | GPR7 antag conf inactive | MCHR1 antag inactive
O=C1CCC(C(=O)Nc2ccc(Cl)cc2)N1 (configuration not stated)	none
CCOc1ccc(OCC(O)CNC2CCN(Cc3ccccc3)CC2)cc1 (configuration not stated)	none
